Experimental data of several laboratories.
HRH2: Histamine H2 receptor (HRH2, Homo sapiens, UniProt P25021)
Tspo: Translocator protein (Tspo, Rattus norvegicus, UniProt P16257)
ADRA1A: Alpha-1A adrenergic receptor (ADRA1A, Homo sapiens, UniProt P35348)

| Structure (SMILES) | target | effect on | mode | technique | setting | Ki [nM] |
| --- | --- | --- | --- | --- | --- | --- |
| CC(C)c1nc2cc(OCCCCN3CCN(c4cccc5c4OCCO5)CC3)ccc2s1 | HRH2 | ligand displacement |  | radioligand |  | 240 |
| Oc1cccc(Nc2nc(-c3ccc(F)cc3F)cs2)c1 | Kappa-type opioid receptor (Oprk1, Rattus norvegicus, UniProt P34975) | cell-free assay |  | radioligand |  | 2200 |
| CNC(=O)[C@@]12C[C@@H]1[C@@H](n1cnc3c(NC)nc(C#Cc4ccccc4Cl)nc31)[C@H](O)[C@@H]2O | Tspo | ligand displacement |  | radioligand |  | > 10000 |
| CC[Si](C#Cc1ccc2c(c1)C=C([N+](=O)[O-])C(C(F)(F)F)O2)(CC)CC (stereo not shown) | Tspo | cell-free assay |  | radioligand |  | 500 |
| COc1ccccc1N1CCN(CCCCN2CCc3ccccc3C2=O)CC1 | ADRA1A | ligand displacement |  | radioligand |  | 11.1 |
| CNc1nc(C#Cc2ccc(Cl)s2)nc2c1ncn2[C@H]1[C@H](O)[C@H](O)[C@]2(C(=O)OCCC3CCCCC3)C[C@H]12 | Tspo | ligand displacement |  | radioligand |  | > 10000 |
| CC1(C)C=Cc2c(cc3oc(-c4ccccc4)c(O)c(=O)c3c2O)O1 | Peroxisome proliferator-activated receptor delta (PPARD, Homo sapiens, UniProt Q03181) | ligand displacement |  | TR-FRET |  | 1300 |
| CNC(=O)[C@@]12C[C@@H]1[C@@H](n1cnc3c(NC)nc(C#Cc4ccc(Cl)s4)nc31)[C@H](O)[C@@H]2O | Tspo | cell-free assay |  | radioligand |  | 859 |
| OCCCN1CC[C@@H]2C[C@H]1c1cc(-c3ccc(C(F)(F)F)cc3)ccc12 | ADRA1A | ligand displacement |  | radioligand |  | 1990 |
| CNc1nc(C#Cc2ccc(Cl)s2)nc2c1ncn2[C@@H]1O[C@H](C(=O)OC)[C@@H](O)[C@H]1O | Tspo | ligand displacement |  | radioligand |  | > 10000 |
| CNc1nc2cc(OCCCCN3CCC(c4cccc(Cl)c4Cl)CC3)ccc2s1 | HRH2 | ligand displacement |  | radioligand |  | 330 |
| O=C1c2ccccc2CCN1CCCCN1CCN(c2cccc(Cl)c2Cl)CC1 | ADRA1A | ligand displacement |  | radioligand |  | 117 |
| O=C(c1cccc(/N=N/c2cccc(OCCCN3CCCCC3)c2)c1)N1CCCC1 | HRH2 | ligand displacement |  | radioligand |  | > 10000 |
| CC1=C(/C=C/C(C)=C/C=C/C(C)=C/c2cc(/C=C/C=C(C)/C=C/C3=C(C)CCCC3(C)C)cc[n+]2CCO)C(C)(C)CCC1 | Sterol 26-hydroxylase, mitochondrial (CYP27A1, Homo sapiens, UniProt Q02318) | enzyme activity | inhibitor |  |  | 2900 |
| CNC(=O)[C@@]12C[C@@H]1[C@@H](n1ccc3c(NC)ncnc31)[C@H](O)[C@@H]2O | Tspo | ligand displacement |  | radioligand |  | > 10000 |
| C[C@H]1Oc2cc(cnc2N)-c2c(nn(C)c2C#N)CN(C)C(=O)c2ccc(F)cc21 | Focal adhesion kinase 1 (PTK2, Homo sapiens, UniProt Q05397) | cell-free assay |  |  | lysate | 10.3 |
